Test results as given in ChEMBL document CHEMBL4513216, “Probing the Open Global Health Chemical Diversity Library for Multistage-Active Starting Points for Next-Generation Antimalarials” (ACS Infect Dis, 2020).

Assay: Toxicity liver stage against HepG2, at 10uM
Assay type: cell-based
Design: test concentration 10 uM, cell line HepG2-A16-CD81EGFP
Settings: human, HepG2-A16-CD81EGFP cells; read-out: INHIBITION
Outline: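 Uninfected HepG2-A16-CD81EGFP cells, 3 × 10^3 per well, 1536-well, plated on prespotted compound at 10 μM final, parasite-free screening media added to match infected plates; puromycin 10 μM positive, DMSO 0.5% negative; run in parallel with 48 h PbLuc assay at 37 °C, 5% CO2; viability by CellTiter-Glo luminescence, normalized to controls.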

Structure (SMILES) | cytotoxicity at 10 µM [%]
O=C(Cc1ccccn1)N1C[C@@H](Oc2cccnc2)[C@H]2OCCC[C@H]21 | 7.8
CCCN(C(=O)COCC)c1cccc(C)c1 | 0.727
Cc1nc2[nH]cnc(NCCCN3CCOCC3)c-2n1 | -13.3
Cc1nn(C)c(C)c1NC(=O)CCn1ncc2c(C)cccc21 | -10.8
CNC(=O)[C@@H]1CN(Cc2ccccc2)C[C@H]1C(=O)c1ccc(F)cc1 | -0.17
Cc1ccnc(C2CCN(C(=O)CCn3ncc4ccccc43)C2)n1 (stereo not given) | -22.3
CCn1cc(CN2CCN(CC(O)c3ccc(C)cc3C)CC2)cn1 (stereo not given) | -24.6
c1ccc(-c2cc(CNCCN3CCOCC3)c3nnnn3c2)cc1 | -17.6
c1ccc(CN2CCC(c3nccnc3-n3ccnc3)CC2)cc1 | -19.6
Cc1cc(C2CCCN2C(=O)Nc2cn[nH]c2)on1 (stereo not given) | 1.24
CN1N=C(C(=O)NCCc2csc(-c3ccccc3)n2)CCC1=O | 0.621
CCc1c(C(=O)N2CCOC(C)(C)C2)cnn1-c1ccccn1 | -7.92
COC(=O)C1(NCC(=O)Nc2cc(C)ccc2OC)CCCCC1 | 4.02
CC(C)c1nc(C2CCCN2C(=O)c2ccc3nncn3c2)no1 (stereo not given) | -10.3
CCS(=O)(=O)c1ccc(N2CCC(NC(=O)c3ccccn3)CC2)cc1 | 10.8
Cc1ccc(S(=O)(=O)NC(C)C#N)cc1Br (stereo not given) | 0.727
Cc1ccc(C(C)NC(=O)Cc2c(C)nc3c(c2C)c(=O)[nH]n3C)o1 (stereo not given) | -16.3
O=C(Nc1cccc(CN2CCOC2=O)c1)N1CCOCC1 | -8.6
O=C1NCCO[C@H]2CN(C(=O)Cc3csc4ccccc34)CC[C@@H]12 | -101
Cc1noc(C)c1CN(C)C(=O)CN1CC(c2ccccc2)CC1=O (stereo not given) | -2.4
CNc1ncccc1CN1CCN(c2cc(NC3CC3)nc(N)n2)CC1 | -6.58
c1cncc(NCCNC2CCCNC2)c1 (stereo not given) | -4.5
CCC(C)N(Cc1ccc(C)cc1)Cc1c[nH]c(C)n1 (stereo not given) | 7.87

Structure (SMILES) | cytotoxicity at 10 µM [%]
O=C(NC1CC(=O)N(C2Cc3ccccc3C2)C1)c1ccsc1 (stereo not given) | -1.98
CC(C)Cc1cc(C(=O)N2CCC(Oc3cccnc3)CC2)n(C)n1 | -0.423
O=C(Cc1ccc(F)cc1Cl)N1C[C@@H](CN2CCC(O)CC2)[C@@H](CO)C1 | 9.32
Cc1cc(C)nc(CCNC(=O)C(c2ccc(F)cc2)N(C)C)n1 (stereo not given) | -40.1
Cc1nc(CN2CCC(C(=O)O)(n3ccc(-c4ccco4)n3)CC2)co1 | -12.1
CCS(=O)(=O)N1CCC(c2nnc(Cn3cccn3)n2C2CC2)CC1 | -14.2
COc1ccccc1-c1cc(C(F)(F)F)c2c(C)nn(CC(=O)O)c2n1 | 5.25
Cc1cc(C)n(CC2CN(Cc3nnc(C)o3)CCO2)n1 (stereo not given) | -7.95
COCCN1CCC(C(=O)c2cc(F)ccc2F)CC1 | -9.47
Cc1ccc(CC(=O)N2CCCC(n3nc(C)cc3C)C2)cn1 (stereo not given) | -8.54
NC(=O)CN1CCCN(C(=O)Cc2ccc(F)cc2)CC1 | -9.17
Cc1c(C(=O)N2CCCC(n3cccn3)C2)nnn1-c1ccccc1 (stereo not given) | -3.45
Cc1cnn(CC2CCCCN2C(=O)Cc2cn3ccsc3n2)c1 (stereo not given) | -5.5
Cc1nc(C)n(CC2CCCN(c3ncnc4[nH]ccc34)C2)n1 (stereo not given) | 12.8
c1ncn(CC2CN(CC3CCCC3)CCO2)n1 (stereo not given) | 4.93
COc1cc(COCC2CCN(Cc3cccnc3)CC2)cc(OC)c1 | 0
CC(C)NC(=O)N1CCC2(CCC(=O)N2CCN2CCCC2)CC1 | 3.7
CCO[C@H]1CC[C@H]2[C@H]1OCCN2CCOCc1ccccc1 | -111
Cc1ccoc1C(=O)N1CC[C@@H]2CN(C3CCOCC3)CCO[C@@H]2C1 | -120
Cc1cc(C(=O)N2CCC3(CC2)C(=O)N(C)CCN3CC2CC2)c(C)o1 | -96.5
Cc1cc(CCC(=O)Nc2nncs2)nc(C2CCCN2)n1 (stereo not given) | -28
COCCC(=O)NCCn1nc(C2CCNC2)c2cccnc21 (stereo not given) | -16.5
